From ChEMBL document CHEMBL3804783, “Identification of a Small Molecule Cyclophilin D Inhibitor for Rescuing Aβ-Mediated Mitochondrial Dysfunction” (ACS Med Chem Lett, 2016)

Columns and labels:
SK-N-SH [1] = test: Effect on ATP level in human SK-N-SH cells at 10 to 20 uM after 48 hrs by bioluminescence analysis; format: ADME, cell-based
How it was run: (§1)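 SK-N-SH cells given 5 μM oligomeric Aβ1–42 together with 10 or 20 μM inhibitor, 1 μM CsA, or vehicle. Controls were Aβ alone and cells without Aβ. After 48 h, ATP level or CcO enzymatic activity measured in cell lysates.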

[2] = Effect on mouse brain cortical mitochondrial swelling at 10 to 100 uM incubated for 5 mins by spectrophotometric analysis; format: ADME, Mitochondria
How it was run: (§2)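 Cortical mitochondria isolated from mice (100 μg) kept on ice for 5 min with or without inhibitor. Swelling then triggered by adding 200 μM Ca2+ to the reaction buffer and compared with vehicle-treated mitochondria.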

SK-N-SH [3] = test: Cytotoxicty against human SK-N-SH cells at 5 to 100 uM after 48 hrs by MTT assay; format: cell-based
How it was run: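 SK-N-SH cells exposed at 37 °C for 48 h to 0, 5, 10, 25, 50 or 100 μM inhibitor diluted in culture medium, with vehicle as 0. Survival and toxicity read by MTT reduction.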

SK-N-SH [4] = test: Effect on cytochrome c oxidase activity in human SK-N-SH cells at 10 to 20 uM after 48 hrs by spectrophotometrical analysis; format: ADME, cell-based; how it was run: as §1
[5] = target: Peptidyl-prolyl cis-trans isomerase F, mitochondrial (Mus musculus) (UniProt Q99KR7); test: Inhibition of cyclophilin D in mouse brain cortical mitochondria assessed as suppression of calcium-induced mitochondrial swelling incubated for 5 mins by spectrophotometric analysis; how it was run: as §2
Chain of Peptidyl-prolyl cis-trans isomerase F, mitochondrial (Mus musculus) (Q99KR7 whole entry): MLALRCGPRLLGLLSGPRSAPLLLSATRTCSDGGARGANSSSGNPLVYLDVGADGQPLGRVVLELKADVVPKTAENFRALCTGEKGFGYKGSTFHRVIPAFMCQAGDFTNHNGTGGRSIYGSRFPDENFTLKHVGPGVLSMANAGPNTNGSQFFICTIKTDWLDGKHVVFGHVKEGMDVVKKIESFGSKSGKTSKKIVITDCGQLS

inhibition [5]: Dose-dependent effect
Compound: Cc1nc(-c2ccc(OCC(C)C)c(C#N)c2)sc1C(=O)Nc1ccc(S(N)(=O)=O)cc1
Activity (SK-N-SH [1]): Non-toxic
Activity [2]: Non-toxic
Activity (SK-N-SH [3]): Non-toxic
Activity (SK-N-SH [4]): Non-toxic
